Reference: ChEMBL document CHEMBL1138064, “Discovery of N-[(3R)-1-azabicyclo[2.2.2]oct-3-yl]furo[2,3-c]pyridine-5-carboxamide, an agonist of the alpha7 nicotinic acetylcholine receptor, for the potential treatment of cognitive deficits in schizophrenia: synthesis and structure--activity relationship” (J Med Chem, 2006)
pEC50, pIC50, pKi: −log10 of the molar value.

Molecular target: Serotonin 3 (5-HT3) receptor
Experiment: Binding affinity to 5HT3 receptor
Type: protein-complex assay, Homo sapiens
Details: not given

SMILES | pKi
O=C(N[C@H]1CN2CCC1CC2)c1ccc2occc2c1 | 6.18
O=C(N[C@H]1CN2CCC1CC2)c1ccc2ccsc2c1 | 6.76
O=C(N[C@H]1CN2CCC1CC2)c1ccc2ccoc2c1 | 6.51
O=C(N[C@H]1CN2CCC1CC2)c1ccc(Cl)cc1 [PNU-282987] | 5.78

Tested on: not listed separately
Experiment: Activity at alpha7-5HT3 chimera expressed in SHEP1 cells by FLIPR assay
Type: functional, cell-based
Details: Homo sapiens, SH-EP1
How it was run: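 Cell-based FLIPR functional assay in SH-EP1 cells expressing the α7-5HT3 chimera. Values are the average of at least five experiments for most compounds.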

SMILES | pEC50
O=C(N[C@H]1CN2CCC1CC2)c1cc2cc[nH]c2cn1 | 5.93
O=C(N[C@H]1CN2CCC1CC2)c1ccc2[nH]ccc2c1 | 6.26
O=C(N[C@H]1CN2CCC1CC2)c1cc2occc2cn1 | 6.43
O=C(N[C@H]1CN2CCC1CC2)c1ccc2c(c1)CCN2 | 6.22
O=C(N[C@H]1CN2CCC1CC2)c1ccc2occc2c1 | 7.33
O=C(N[C@H]1CN2CCC1CC2)c1cc2sccc2cn1 | 7.09
O=C(N[C@H]1CN2CCC1CC2)c1ccc2ccsc2c1 | 7.32
O=C(N[C@H]1CN2CCC1CC2)c1cnc2occc2c1 | < 5.00
O=C(N[C@H]1CN2CCC1CC2)c1cc2ccsc2cn1 | 7.00
O=C(N[C@H]1CN2CCC1CC2)c1ccc2ccoc2c1 | 7.07
O=C(N[C@H]1CN2CCC1CC2)c1ccc2sccc2c1 | 7.26
O=C(N[C@H]1CN2CCC1CC2)c1ccc(Cl)cc1 [PNU-282987] | 6.89
O=C(N[C@H]1CN2CCC1CC2)c1ccc2cc[nH]c2c1 | 7.00
O=C(N[C@H]1CN2CCC1CC2)c1ccc2ccoc2n1 | < 5.00
O=C(N[C@H]1CN2CCC1CC2)c1ccc2c(c1)CCO2 | 7.11

Tested on: not listed separately
Experiment: Half life in Sprague-Dawley rat liver microsome
Type: ADME
Details: liver microsomes

SMILES | half-life [h]
O=C(N[C@H]1CN2CCC1CC2)c1ccc2occc2c1 | > 2
O=C(N[C@H]1CN2CCC1CC2)c1ccc(Cl)cc1 [PNU-282987] | > 2

Molecular target: Neuronal acetylcholine receptor; alpha4/beta2 (Rattus norvegicus) (UniProt P09483+P12390)
Experiment: Inhibition of [3H]cytisine binding to alpha4beta2 nAChR in rat brain homogenate at 1 uM
Type: tissue-based
Details: not given
How it was run: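 Radioligand displacement in rat brain homogenate with [³H]cytisine as the α4β2 ligand; test compound at 1 µM; value reported as % block of binding.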

SMILES | inhibition [%]
O=C(N[C@H]1CN2CCC1CC2)c1ccc2occc2c1 | 5
O=C(N[C@H]1CN2CCC1CC2)c1ccc(Cl)cc1 [PNU-282987] | 14

Tested on: not listed separately
Experiment: Metabolic stability in Sprague-Dawley rat liver microsomes after 1 hr
Type: ADME, Microsome
Details: read-out: Stability
How it was run: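 Rat liver microsomes incubated with compound, in vitro metabolism; read-out is percent of parent remaining at 1 h.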

SMILES | remaining at 1 h [%]
O=C(N[C@H]1CN2CCC1CC2)c1cc2cc[nH]c2cn1 | 29
O=C(N[C@H]1CN2CCC1CC2)c1cc2occc2cn1 | 40
O=C(N[C@H]1CN2CCC1CC2)c1ccc2occc2c1 | 77
O=C(N[C@H]1CN2CCC1CC2)c1cc2sccc2cn1 | 7
O=C(N[C@H]1CN2CCC1CC2)c1ccc2ccsc2c1 | 29
O=C(N[C@H]1CN2CCC1CC2)c1cc2ccsc2cn1 | 7
O=C(N[C@H]1CN2CCC1CC2)c1ccc2ccoc2c1 | 69
O=C(N[C@H]1CN2CCC1CC2)c1ccc2sccc2c1 | 6
O=C(N[C@H]1CN2CCC1CC2)c1ccc(Cl)cc1 [PNU-282987] | 96
O=C(N[C@H]1CN2CCC1CC2)c1ccc2cc[nH]c2c1 | 14

Molecular target: Neuronal acetylcholine receptor subunit alpha-7 (Rattus norvegicus, UniProt Q05941)
Sequence (Q05941 whole entry): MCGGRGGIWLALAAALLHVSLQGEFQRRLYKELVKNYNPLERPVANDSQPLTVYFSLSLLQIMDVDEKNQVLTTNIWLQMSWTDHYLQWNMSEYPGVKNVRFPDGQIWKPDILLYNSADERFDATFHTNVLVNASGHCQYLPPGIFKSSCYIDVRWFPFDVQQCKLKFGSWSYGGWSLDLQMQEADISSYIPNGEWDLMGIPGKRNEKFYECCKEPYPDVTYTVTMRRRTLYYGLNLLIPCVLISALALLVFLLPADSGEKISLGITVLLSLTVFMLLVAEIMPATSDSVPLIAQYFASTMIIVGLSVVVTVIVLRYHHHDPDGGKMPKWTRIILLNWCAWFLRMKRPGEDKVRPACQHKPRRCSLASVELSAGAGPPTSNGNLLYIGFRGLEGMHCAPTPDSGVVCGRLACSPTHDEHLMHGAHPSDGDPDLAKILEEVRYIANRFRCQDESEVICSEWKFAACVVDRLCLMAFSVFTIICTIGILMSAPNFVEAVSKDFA
Experiment: Displacement of [3H]MLA from alpha-7 nAChR in Sprague-Dawley rat brain homogenates
Type: tissue-based
Details: not given
How it was run: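 Rat brain homogenate binding assay with [3H]MLA as radioligand. Values are the average of two or more experiments.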

SMILES | pKi
O=C(N[C@H]1CN2CCC1CC2)c1cc2occc2cn1 | 7.30
O=C(N[C@H]1CN2CCC1CC2)c1ccc2c(c1)CCN2 | 7.08
O=C(N[C@H]1CN2CCC1CC2)c1ccc2occc2c1 | 8.80
O=C(N[C@H]1CN2CCC1CC2)c1ccc2ccsc2c1 | 8.68
O=C(N[C@H]1CN2CCC1CC2)c1cc2ccsc2cn1 | 8.20
O=C(N[C@H]1CN2CCC1CC2)c1ccc2ccoc2c1 | 7.90
O=C(N[C@H]1CN2CCC1CC2)c1ccc2sccc2c1 | 8.16
O=C(N[C@H]1CN2CCC1CC2)c1ccc(Cl)cc1 [PNU-282987] | 7.62
O=C(N[C@H]1CN2CCC1CC2)c1ccc2c(c1)CCO2 | 7.82

Tested on: not listed separately
Experiment: Oral bioavailability in rat constant infusion model
Type: ADME, organism-based
Details: in vivo
How it was run: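 Rat clearance and oral bioavailability derived from a constant infusion model.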

SMILES | bioavailability [%]
O=C(N[C@H]1CN2CCC1CC2)c1ccc2occc2c1 | 88
O=C(N[C@H]1CN2CCC1CC2)c1ccc2ccoc2c1 | 76
O=C(N[C@H]1CN2CCC1CC2)c1ccc(Cl)cc1 [PNU-282987] | 74

Molecular target: Neuronal acetylcholine receptor; alpha3/beta4 (Homo sapiens, UniProt P30926+P32297)
Experiment: Inhibition of alpha-3-beta-4 nAChR expressed in SHSY5Y cells by FLIPR assay
Type: functional, cell-based, SH-SY5Y
Details: not given
How it was run: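 FLIPR cell-based functional assay in SH-SY5Y cells, which carry α3β4-containing ganglion-type nAChRs; tested for agonist and antagonist activity; IC50 in µM.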

SMILES | pIC50
O=C(N[C@H]1CN2CCC1CC2)c1ccc2occc2c1 | < 4.00
O=C(N[C@H]1CN2CCC1CC2)c1ccc2ccsc2c1 | 4.42
O=C(N[C@H]1CN2CCC1CC2)c1ccc2ccoc2c1 | 4.09
O=C(N[C@H]1CN2CCC1CC2)c1ccc(Cl)cc1 [PNU-282987] | < 4.22

Molecular target: Serotonin 3 (5-HT3) receptor
Experiment: Activity at 5HT3 receptor expressed in SHEP1 cells by FLIPR assay
Type: functional, cell-based, Homo sapiens
Details: not given
How it was run: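 Cell-based FLIPR functional assay in SH-EP1 cells expressing 5-HT3.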

SMILES | pKi
O=C(N[C@H]1CN2CCC1CC2)c1ccc2occc2c1 | 6.24
O=C(N[C@H]1CN2CCC1CC2)c1ccc2ccsc2c1 | 6.73
O=C(N[C@H]1CN2CCC1CC2)c1ccc2ccoc2c1 | 6.02
O=C(N[C@H]1CN2CCC1CC2)c1ccc(Cl)cc1 [PNU-282987] | 5.34

Tested on: not listed separately
Experiment: Clearance in rat constant infusion model
Type: ADME, organism-based
Details: in vivo, iv
How it was run: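 Clearance determined in a rat constant infusion model.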

SMILES | clearance [mL/min/kg]
O=C(N[C@H]1CN2CCC1CC2)c1ccc2occc2c1 | 39
O=C(N[C@H]1CN2CCC1CC2)c1ccc2ccoc2c1 | 58
O=C(N[C@H]1CN2CCC1CC2)c1ccc(Cl)cc1 [PNU-282987] | 30

Molecular target: T1, hERG (Homo sapiens, UniProt Q12809)
T1 sequence (Q12809 whole entry): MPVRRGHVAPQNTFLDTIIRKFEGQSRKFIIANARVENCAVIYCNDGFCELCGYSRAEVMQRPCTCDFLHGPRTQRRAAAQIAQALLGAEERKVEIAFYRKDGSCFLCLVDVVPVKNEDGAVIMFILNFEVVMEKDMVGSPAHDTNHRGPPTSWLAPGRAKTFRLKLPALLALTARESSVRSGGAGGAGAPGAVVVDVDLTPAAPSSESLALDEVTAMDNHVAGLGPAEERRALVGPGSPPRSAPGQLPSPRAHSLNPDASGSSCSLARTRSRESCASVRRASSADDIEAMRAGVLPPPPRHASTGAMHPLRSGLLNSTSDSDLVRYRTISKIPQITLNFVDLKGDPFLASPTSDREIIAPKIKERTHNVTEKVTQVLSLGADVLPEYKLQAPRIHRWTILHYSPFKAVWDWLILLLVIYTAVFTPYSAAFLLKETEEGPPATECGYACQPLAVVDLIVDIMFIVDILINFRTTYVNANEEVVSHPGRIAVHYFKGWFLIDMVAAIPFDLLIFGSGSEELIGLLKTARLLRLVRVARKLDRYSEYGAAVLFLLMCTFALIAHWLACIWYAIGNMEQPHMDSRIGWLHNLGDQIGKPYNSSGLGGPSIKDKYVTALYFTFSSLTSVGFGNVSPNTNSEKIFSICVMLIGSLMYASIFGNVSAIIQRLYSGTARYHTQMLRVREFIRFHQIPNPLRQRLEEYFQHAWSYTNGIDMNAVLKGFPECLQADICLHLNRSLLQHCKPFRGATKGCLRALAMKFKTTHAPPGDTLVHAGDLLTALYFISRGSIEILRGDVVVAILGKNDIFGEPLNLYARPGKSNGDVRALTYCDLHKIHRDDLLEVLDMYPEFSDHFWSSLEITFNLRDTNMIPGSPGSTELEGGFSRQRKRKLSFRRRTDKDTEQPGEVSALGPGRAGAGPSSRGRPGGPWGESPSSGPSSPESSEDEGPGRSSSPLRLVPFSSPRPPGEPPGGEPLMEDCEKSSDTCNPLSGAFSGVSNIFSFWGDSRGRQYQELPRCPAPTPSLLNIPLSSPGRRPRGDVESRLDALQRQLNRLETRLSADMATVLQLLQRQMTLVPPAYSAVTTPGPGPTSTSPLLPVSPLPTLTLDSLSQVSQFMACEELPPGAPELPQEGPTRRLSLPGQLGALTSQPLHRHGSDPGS
Experiment: Inhibition of hERG expressed in HEK293 cells at 20 uM by patch clamp assay
Type: toxicity, cell-based
Details: HEK293 cells that express hERG
How it was run: (§1)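 hERG current (IKr) in HEK cells recorded by patch clamp; compound applied at 2 and 20 µM; % block of current reported at each concentration.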

SMILES | inhibition at 20 µM [%]
O=C(N[C@H]1CN2CCC1CC2)c1ccc2occc2c1 | 33
O=C(N[C@H]1CN2CCC1CC2)c1ccc2ccsc2c1 | 65
O=C(N[C@H]1CN2CCC1CC2)c1ccc2ccoc2c1 | 29
O=C(N[C@H]1CN2CCC1CC2)c1ccc(Cl)cc1 [PNU-282987] | 57

Molecular target: T1, hERG
Experiment: Inhibition of hERG expressed in HEK293 cells at 2 uM by patch clamp assay
Type: toxicity, cell-based
Details: HEK293 cells that express hERG
How it was run: as §1

SMILES | inhibition at 2 µM [%]
O=C(N[C@H]1CN2CCC1CC2)c1ccc2occc2c1 | 2
O=C(N[C@H]1CN2CCC1CC2)c1ccc2ccsc2c1 | 13
O=C(N[C@H]1CN2CCC1CC2)c1ccc2ccoc2c1 | 2
O=C(N[C@H]1CN2CCC1CC2)c1ccc(Cl)cc1 [PNU-282987] | 11

Molecular target: Cytochrome P450 2D6 (Homo sapiens, UniProt P10635)
Sequence (P10635 whole entry): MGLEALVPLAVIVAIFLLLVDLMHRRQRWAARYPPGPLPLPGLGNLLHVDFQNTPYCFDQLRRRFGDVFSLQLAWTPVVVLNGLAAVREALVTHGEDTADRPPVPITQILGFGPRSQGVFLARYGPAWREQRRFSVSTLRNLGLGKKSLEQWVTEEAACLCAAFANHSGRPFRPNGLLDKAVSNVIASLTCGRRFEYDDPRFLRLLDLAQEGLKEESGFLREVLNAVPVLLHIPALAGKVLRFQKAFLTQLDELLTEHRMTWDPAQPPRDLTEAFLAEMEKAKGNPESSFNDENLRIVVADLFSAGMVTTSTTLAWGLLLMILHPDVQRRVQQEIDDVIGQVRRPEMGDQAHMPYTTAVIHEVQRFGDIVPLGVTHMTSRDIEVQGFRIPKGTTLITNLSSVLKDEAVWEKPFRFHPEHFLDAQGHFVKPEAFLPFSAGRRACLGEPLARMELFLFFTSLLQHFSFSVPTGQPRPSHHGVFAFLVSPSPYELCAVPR
Experiment: Inhibition of CYP2D6
Type: ADME
Details: not given

SMILES | pIC50
O=C(N[C@H]1CN2CCC1CC2)c1ccc2occc2c1 | 5.44
O=C(N[C@H]1CN2CCC1CC2)c1ccc2ccoc2c1 | < 5.00
O=C(N[C@H]1CN2CCC1CC2)c1ccc(Cl)cc1 [PNU-282987] | < 5.52

Tested on: not listed separately
Experiment: Half life in human liver microsome
Type: ADME
Details: liver microsomes

SMILES | half-life [h]
O=C(N[C@H]1CN2CCC1CC2)c1ccc2occc2c1 | > 2
O=C(N[C@H]1CN2CCC1CC2)c1ccc2ccoc2c1 | > 2
O=C(N[C@H]1CN2CCC1CC2)c1ccc(Cl)cc1 [PNU-282987] | > 2

Molecular target: Acetylcholine receptor; alpha1/beta1/delta/gamma (Homo sapiens, UniProt P02708+P07510+P11230+Q07001)
Sequence (P02708 whole entry): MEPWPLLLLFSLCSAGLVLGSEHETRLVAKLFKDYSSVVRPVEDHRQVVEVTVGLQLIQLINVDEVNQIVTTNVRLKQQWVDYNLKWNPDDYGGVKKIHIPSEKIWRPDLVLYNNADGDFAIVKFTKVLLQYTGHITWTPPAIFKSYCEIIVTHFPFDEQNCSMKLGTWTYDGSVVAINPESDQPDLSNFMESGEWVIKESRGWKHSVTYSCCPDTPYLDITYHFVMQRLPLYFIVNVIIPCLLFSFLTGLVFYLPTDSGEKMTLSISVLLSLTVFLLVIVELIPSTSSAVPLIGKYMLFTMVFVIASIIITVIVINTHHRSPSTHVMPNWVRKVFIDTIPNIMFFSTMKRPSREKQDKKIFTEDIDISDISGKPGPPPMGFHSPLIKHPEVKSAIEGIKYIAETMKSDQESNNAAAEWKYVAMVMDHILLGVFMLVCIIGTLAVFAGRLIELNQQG
Sequence (P07510 whole entry): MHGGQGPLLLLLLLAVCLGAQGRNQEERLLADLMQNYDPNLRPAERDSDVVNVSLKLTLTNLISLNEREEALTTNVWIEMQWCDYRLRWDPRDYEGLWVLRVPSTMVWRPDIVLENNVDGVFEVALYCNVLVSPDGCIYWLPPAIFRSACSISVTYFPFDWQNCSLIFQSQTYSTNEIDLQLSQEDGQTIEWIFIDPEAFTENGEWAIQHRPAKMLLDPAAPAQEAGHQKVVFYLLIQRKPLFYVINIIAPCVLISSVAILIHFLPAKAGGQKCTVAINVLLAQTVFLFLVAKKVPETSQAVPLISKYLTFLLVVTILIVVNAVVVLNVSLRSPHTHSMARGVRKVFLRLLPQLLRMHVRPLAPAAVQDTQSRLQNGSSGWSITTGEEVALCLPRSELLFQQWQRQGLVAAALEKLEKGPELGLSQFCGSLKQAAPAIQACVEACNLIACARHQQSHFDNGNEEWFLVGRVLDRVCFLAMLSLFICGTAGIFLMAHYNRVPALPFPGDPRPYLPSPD
Sequence (P11230 whole entry): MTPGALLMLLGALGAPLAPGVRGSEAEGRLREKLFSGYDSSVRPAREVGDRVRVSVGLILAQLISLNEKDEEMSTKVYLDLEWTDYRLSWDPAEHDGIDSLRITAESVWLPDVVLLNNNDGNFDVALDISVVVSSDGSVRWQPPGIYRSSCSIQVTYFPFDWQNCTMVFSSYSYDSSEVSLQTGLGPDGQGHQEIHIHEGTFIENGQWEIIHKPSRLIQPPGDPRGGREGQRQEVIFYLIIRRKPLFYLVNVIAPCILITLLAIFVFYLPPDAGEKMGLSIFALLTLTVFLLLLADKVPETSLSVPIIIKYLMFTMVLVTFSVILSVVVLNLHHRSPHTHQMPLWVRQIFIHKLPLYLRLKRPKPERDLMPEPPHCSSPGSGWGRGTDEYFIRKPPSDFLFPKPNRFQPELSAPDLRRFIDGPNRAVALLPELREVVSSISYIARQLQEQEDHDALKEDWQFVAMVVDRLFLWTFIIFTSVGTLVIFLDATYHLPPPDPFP
Sequence (Q07001 whole entry): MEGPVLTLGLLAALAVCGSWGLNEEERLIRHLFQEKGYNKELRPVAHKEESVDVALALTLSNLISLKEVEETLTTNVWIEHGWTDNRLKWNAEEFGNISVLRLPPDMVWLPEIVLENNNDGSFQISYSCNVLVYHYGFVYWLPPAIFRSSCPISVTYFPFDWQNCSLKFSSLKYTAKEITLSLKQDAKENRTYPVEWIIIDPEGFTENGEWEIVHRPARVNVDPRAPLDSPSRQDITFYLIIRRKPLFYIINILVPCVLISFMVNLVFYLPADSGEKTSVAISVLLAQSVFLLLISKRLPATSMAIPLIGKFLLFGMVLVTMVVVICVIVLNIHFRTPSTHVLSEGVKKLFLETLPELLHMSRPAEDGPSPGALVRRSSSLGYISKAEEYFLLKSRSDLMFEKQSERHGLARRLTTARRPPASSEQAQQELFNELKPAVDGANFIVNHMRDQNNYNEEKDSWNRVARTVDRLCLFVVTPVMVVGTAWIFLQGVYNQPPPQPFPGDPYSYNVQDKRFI
Experiment: Inhibition of alpha-1-beta-1-gamma-delta nAChR expressed in TE671cells by FLIPR assay
Type: functional, cell-based, TE-671
Details: not given
How it was run: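 Functional FLIPR read-out in TE671 cells expressing native muscle-type α1β1γδ nAChR, cell-based; tested for agonist and antagonist activity; IC50 in µM.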

SMILES | pIC50
O=C(N[C@H]1CN2CCC1CC2)c1ccc2occc2c1 | < 4.00
O=C(N[C@H]1CN2CCC1CC2)c1ccc2ccsc2c1 | < 4.00
O=C(N[C@H]1CN2CCC1CC2)c1ccc2ccoc2c1 | < 4.00
O=C(N[C@H]1CN2CCC1CC2)c1ccc(Cl)cc1 [PNU-282987] | < 4.22
